Reference: ChEMBL document CHEMBL1153760, “Identification and structure-activity relationships of chromene-derived selective estrogen receptor modulators for treatment of postmenopausal symptoms” (J Med Chem, 2009)
pIC50: −log10 of the molar value. Calls of active or inactive are those of the source. No cut-off for these calls is given here.

How the values were obtained:
Estrogen receptor [1] = target: T1, Estrogen receptor (Homo sapiens, UniProt P03372); experiment: Displacement of radiolabeled estrogen from estrogen receptor alpha by scintillation counting
T1 sequence (P03372 whole entry): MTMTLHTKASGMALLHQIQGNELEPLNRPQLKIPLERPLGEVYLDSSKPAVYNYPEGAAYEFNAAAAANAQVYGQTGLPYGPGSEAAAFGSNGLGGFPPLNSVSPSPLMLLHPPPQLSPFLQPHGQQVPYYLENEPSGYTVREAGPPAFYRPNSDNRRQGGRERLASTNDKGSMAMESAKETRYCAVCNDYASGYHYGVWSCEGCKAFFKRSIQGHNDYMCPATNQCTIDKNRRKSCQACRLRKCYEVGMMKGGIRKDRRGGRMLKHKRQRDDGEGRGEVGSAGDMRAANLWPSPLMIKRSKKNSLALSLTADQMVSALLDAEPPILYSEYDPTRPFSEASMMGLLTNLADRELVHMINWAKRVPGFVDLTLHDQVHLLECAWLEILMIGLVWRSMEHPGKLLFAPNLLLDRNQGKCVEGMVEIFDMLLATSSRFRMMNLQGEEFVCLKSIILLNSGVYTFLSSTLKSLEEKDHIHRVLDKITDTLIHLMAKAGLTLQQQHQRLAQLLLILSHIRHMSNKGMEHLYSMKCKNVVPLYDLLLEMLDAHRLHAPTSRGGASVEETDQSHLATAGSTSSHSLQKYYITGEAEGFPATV

Rattus norvegicus [2] = species on record: Rattus norvegicus; experiment: animal or person; type: functional; details: Uterus, 72 h, route oral
Rattus norvegicus [3] = experiment: Increase in vaginal fluidity in po dosed ovariectomized rat administered daily measured after 2 weeks […]; type: functional, organism-based
Outline: (§1)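 Ovariectomized adult female rats dosed daily by oral gavage (0.5% Methocel suspension) for 2 or 6 weeks from 24 h after surgery. Vaginal fluid collected with a cotton swab and its absolute weight determined per animal.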

Rattus norvegicus [4] = experiment: Effect on bone turnover in po dosed ovariectomized rat assessed as prevention of tibial bone loss administered daily measured after 6 weeks by ex vivo peripheral quantitative computerized tomography; type: functional, organism-based
Rattus norvegicus [5] = experiment: Estrogenic activity in ovariectomized rat assessed as increase in uterine epithelial thickness at 0.1 mg/kg, po administered daily measured after 6 week by immunohistochemical analysis; type: functional, organism-based; parameters: dose 0.1 mg/kg
Estrogen receptor beta = Estrogen receptor beta (Homo sapiens, UniProt Q92731); experiment: Inhibition of fluormone ES2 binding to estrogen receptor beta after 1 hr by fluorescence polarization assay
[6] = AUC in rat at 10 mg/kg, po administered as single dose by LC-MS/MS analysis; type: ADME, organism-based; parameters: dose 10 mg/kg, route oral; details: plasma
Outline: (§2)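 Single-dose rat pharmacokinetics. IV dosing at 1-3 mg/kg as a solution in 10% β-cyclodextrin; oral gavage at 10 mg/kg as a uniform suspension in 0.5% methylcellulose. Blood (0.5 mL) collected into heparinized tubes by orbital sinus puncture after dosing. Plasma extracted into acetonitrile with an internal standard and analysed by LC-MS-MS against standards to obtain PK parameters.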

Rattus norvegicus [7] = experiment: Increase in uterine weight in ovariectomized rat osteopenia model at 1 mg/kg, po administered daily measured after 6 weeks; type: functional, organism-based; parameters: dose 1 mg/kg
Rattus norvegicus [8] = experiment: Effect on bone turnover in ovariectomized rat assessed as prevention of tibial bone density at 0.3 mg/kg, po administered daily measured after 6 weeks by ex vivo peripheral quantitative computerized tomography; type: functional, organism-based; parameters: dose 0.3 mg/kg
Rattus norvegicus [9] = experiment: Decrease in plasma cholesterol level in ovariectomized rat osteopenia model at 0.01 to 0.1 mg/kg, po administered daily measured after 6 weeks; type: functional; parameters: scale not given: the % may be the effect or the level left; details: dose mg/kg 0.01-0.1
Rattus norvegicus [10] = experiment: Decrease in bone resorption in ovariectomized rat assessed as decrease in urine deoxypyridinoline level at 0.003 to 0.3 mg/kg, po administered daily measured after 6 weeks; type: functional, organism-based
Outline: (§3)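 Adult (>6 months) female rats, housed singly on a casein-based diet, ovariectomized under sterile conditions and anesthesia; 6-14 per group. From 24 h after surgery, daily oral gavage of an aqueous suspension in 0.5% Methocel for 2 or 6 weeks. […] Urine deoxypyridinoline measured as bone-resorption marker.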

Rattus norvegicus [11] = experiment: Estrogenic activity in ovariectomized rat assessed as minor increase in uterine epithelial thickness at 0.001 to 0.3 mg/kg, po administered daily measured after 6 week by immunohistochemical analysis; type: functional, organism-based
[12] = Cmax in rats after 10 mg/kg oral dose; type: ADME, organism-based; parameters: dose 10 mg/kg, route oral; details: rat, in vivo; outline: as §2
[13] = Tmax in rat at 10 mg/kg, po administered as single dose by LC-MS/MS analysis; type: ADME, organism-based; parameters: dose 10 mg/kg, route oral; details: in vivo; outline: as §2
[14] = Half life in rat at 10 mg/kg, po administered as single dose by LC-MS/MS analysis; type: ADME, organism-based; parameters: dose 10 mg/kg, route oral; details: in vivo; outline: as §2
Rattus norvegicus [15] = experiment: Increase in vaginal fluidity in ovariectomized rat at 0.1 mg/kg, po administered daily measured after 6 weeks by cytology analysis; type: functional, organism-based; parameters: dose 0.1 mg/kg; outline: as §1
[16] = Half life in rat at 2 mg/kg, iv administered as single dose by LC-MS/MS analysis; type: ADME, organism-based; parameters: dose 2 mg/kg, route intravenous; details: in vivo; outline: as §2
[17] = AUC in rat at 2 mg/kg, iv administered as single dose by LC-MS/MS analysis; type: ADME, organism-based; parameters: dose 2 mg/kg, route intravenous; details: plasma; outline: as §2
[18] = Oral bioavailability in rat at 10 mg/kg administered as single dose by LC-MS/MS analysis; type: ADME, organism-based; details: in vivo; outline: as §2
Rattus norvegicus [19] = experiment: Decrease in tail skin temperature rise in morphine-addicted Sprague-Dawley rat hot flush model at 0.01 to 10 mg/kg, po administered daily measured for 60 mins after naloxone-induced morphine withdrawal; type: functional, organism-based
Outline: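 Ovariectomized adult female Sprague-Dawley rats (3 months), 8-25 per group; oral gavage starting 6 days post-ovariectomy, sesame oil vehicle, suspension. Morphine given sc at 75 and 150 mg on treatment days 3 and 5. On the last day, under ketamine (80 mg/kg, im), tail thermistor; baseline about 20 min, then naloxone 2.0 mg/kg sc and tail skin temperature recorded 60 min. Multiple comparisons at each time point.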

Rattus norvegicus [20] = experiment: Decrease in plasma cholesterol level in ovariectomized rat osteopenia model at 0.3 mg/kg, po administered daily measured after 6 weeks; type: functional; parameters: scale not given: the % may be the effect or the level left
[21] = Tmax in rat at 2 mg/kg, iv administered as single dose by LC-MS/MS analysis; type: ADME, organism-based; parameters: dose 2 mg/kg, route intravenous; details: in vivo; outline: as §2
Rattus norvegicus [22] = experiment: Increase in uterine weight in po dosed ovariectomized rat osteopenia model administered daily measured after 6 weeks; type: functional, organism-based
Estrogen receptor [23] = target: T1, Estrogen receptor; experiment: Antagonist activity at estrogen receptor in human Ishikawa cells assessed as 17-beta-estradiol-induced alkaline phosphatase activity after 3 days by chemiluminescence assay; type: functional, cell-based
Rattus norvegicus [24] = experiment: Decrease in plasma cholesterol level in ovariectomized rat osteopenia model at 0.03 mg/kg, po administered daily measured after 6 weeks; type: functional; parameters: scale not given: the % may be the effect or the level left
Rattus norvegicus [25] = experiment: Decrease in plasma cholesterol level in ovariectomized rat osteopenia model at 0.003 to 0.3 mg/kg, po administered daily measured after 2 weeks; type: functional, organism-based
[26] = Cmax in rats after 2 mg/kg intravenous dose; type: ADME, organism-based; parameters: dose 2 mg/kg, route intravenous; details: rat, in vivo; outline: as §2
Rattus norvegicus [27] = experiment: Increase in uterine weight in po dosed ovariectomized rat osteopenia model administered daily measured after 2 weeks; type: functional, organism-based
Rattus norvegicus [28] = experiment: Metabolite Cmax in rats after 10 mg/kg JNJ-1968990 oral dose; type: ADME, organism-based; parameters: dose 10 mg/kg, route oral; details: in vivo; outline: as §2
Rattus norvegicus [29] = experiment: Decrease in bone resorption in ovariectomized rat assessed as decrease in urine deoxypyridinoline level at 0.1 to 1 mg/kg, po administered daily measured after 2 weeks; type: functional, organism-based; outline: as §3
Rattus norvegicus [30] = experiment: Metabolic stability in rat assessed as 8-Methoxy-6R-(-)-[4-(2-piperidin-1-ylethoxy)phenyl]-11,12-dihydro-5H-6,13-dioxabenzo[3,4]cyclohepta-[1,2-a]naphthalen-2-ol Tmax at 10 mg/kg, po administered as single dose by LC-MS/MS analysis; type: ADME, organism-based; parameters: dose 10 mg/kg, route oral; details: in vivo; outline: as §2
Rattus norvegicus [31] = experiment: Estrogenic activity in ovariectomized rat assessed as minor increase in uterine epithelial thickness at 0.1 to 1 mg/kg, po administered daily measured after 6 week by immunohistochemical analysis; type: functional, organism-based
Rattus norvegicus [32] = experiment: Metabolic stability in rat assessed as 8-Methoxy-6R-(-)-[4-(2-piperidin-1-ylethoxy)phenyl]-11,12-dihydro-5H-6,13-dioxabenzo[3,4]cyclohepta-[1,2-a]naphthalen-2-ol Tmax at 2 mg/kg, iv administered as single dose by LC-MS/MS analysis; type: ADME, organism-based; parameters: dose 2 mg/kg, route intravenous; details: in vivo; outline: as §2
Rattus norvegicus [33] = experiment: Decrease in plasma cholesterol level in po dosed ovariectomized rat osteopenia model administered daily measured after 2 weeks; type: functional, organism-based
Rattus norvegicus [34] = experiment: Metabolite Cmax in rats after 2 mg/kg JNJ-1968990 intravenous dose; type: ADME, organism-based; parameters: dose 2 mg/kg, route intravenous; details: in vivo; outline: as §2

Estrogen receptor beta, sequence (Q92731 whole entry): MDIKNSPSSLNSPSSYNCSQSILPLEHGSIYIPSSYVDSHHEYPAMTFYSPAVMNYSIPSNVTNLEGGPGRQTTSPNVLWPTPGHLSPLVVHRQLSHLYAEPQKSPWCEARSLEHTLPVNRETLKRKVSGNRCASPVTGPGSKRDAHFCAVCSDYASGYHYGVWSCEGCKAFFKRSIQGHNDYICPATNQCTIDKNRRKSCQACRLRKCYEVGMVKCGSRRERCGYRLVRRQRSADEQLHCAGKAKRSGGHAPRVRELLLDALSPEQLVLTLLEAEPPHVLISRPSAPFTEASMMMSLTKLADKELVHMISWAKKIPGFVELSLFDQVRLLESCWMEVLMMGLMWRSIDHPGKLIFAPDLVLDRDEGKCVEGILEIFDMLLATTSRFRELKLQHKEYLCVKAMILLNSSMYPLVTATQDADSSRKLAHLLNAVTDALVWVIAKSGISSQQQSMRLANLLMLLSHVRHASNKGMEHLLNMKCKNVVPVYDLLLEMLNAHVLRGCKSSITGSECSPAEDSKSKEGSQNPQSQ

Compound: COc1ccc2c(c1)O[C@H](c1ccc(OCCN3CCCCC3)cc1)C1=C2CCOc2cc(OC)ccc21
- pIC50 (Estrogen receptor [1]): 7.19
- inhibition in vivo at 1 mg/kg (Rattus norvegicus [2]): 121%
- Activity (Rattus norvegicus [3]): Dose-dependent effect
- Activity (Rattus norvegicus [4]): Dose-dependent effect
- Activity (Rattus norvegicus [5]): Active
- IC50 (Estrogen receptor beta): Not Active
- AUC [6]: 2270 ng·h/mL
- Activity (Rattus norvegicus [7]): inactive
- Activity (Rattus norvegicus [8]): Active
- Activity (Rattus norvegicus [9]): 60%
- Activity (Rattus norvegicus [10]): Active
- Activity (Rattus norvegicus [11]): Active
- Cmax [12]: 168 ng/mL
- Tmax [13]: 5 h
- half-life [14]: 7.2 h
- Activity (Rattus norvegicus [15]): Active
- half-life [16]: 5.82 h
- AUC [17]: 1390 ng·h/mL
- bioavailability [18]: 30.8%
- Activity (Rattus norvegicus [19]): Active
- Activity (Rattus norvegicus [20]): 50%
- Tmax [21]: 4.8 min
- Activity (Rattus norvegicus [22]): Dose-dependent effect
- pIC50 (Estrogen receptor [23]): 5.76
- Activity (Rattus norvegicus [24]): 50%
- Activity (Rattus norvegicus [25]): Active
- Cmax [26]: 1040 ng/mL

Compound: COc1ccc2c(c1)O[C@H](c1ccc(OCCN3CCCCC3)cc1)C1=C2CCOc2cc(O)ccc21
- Activity (Rattus norvegicus [27]): inactive
- pIC50 (Estrogen receptor [1]): 8.05
- inhibition in vivo at 1 mg/kg (Rattus norvegicus [2]): 99%
- Cmax_metabolite (Rattus norvegicus [28]): 33.3 ng/mL
- Activity (Rattus norvegicus [29]): Active
- pIC50 (Estrogen receptor beta): 8.15
- Tmax (Rattus norvegicus [30]): 6 h
- Activity (Rattus norvegicus [31]): Active
- AUC [6]: 6920 ng·h/mL
- Cmax [12]: 219 ng/mL
- Tmax [13]: 6 h
- half-life [14]: 19.8 h
- bioavailability [18]: 58%
- Tmax (Rattus norvegicus [32]): 8 h
- pIC50 (Estrogen receptor [23]): 6.59
- Activity (Rattus norvegicus [33]): Active
- Cmax_metabolite (Rattus norvegicus [34]): 7.6 ng/mL
